Assay [1] deals with Mus musculus. Description: Licking latency was measured before treatment (at dose=5 mg/kg) by using mouse hot plate test. It is filed as functional. The procedure, abridged: (§1)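 Male Swiss-Webster mice (22-28 g), 23 ± 1 °C, 12-h light/dark cycle. Hot plate at 52.5 ± 0.1 °C. Mice with pre-drug licking latency below 12 s or over 18 s were rejected. Cutoff 45 s. Compound given sc; latency read before dosing and at 15, 30 and 45 min. 5-12 mice per test.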

Assay [2] has as its system Mus musculus. In words: MNTD:Maximal nontoxic dose of the compound, done on mouse; sc. It is filed as functional. The procedure, abridged: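 Male Swiss-Webster mice dosed sc. The value is the highest dose causing no visible behavioural change (tremors, convulsions, hypomotility etc.), so that treated mice could not be told apart from untreated ones. Behaviour was scored by the Irwin method in groups of at least 10 animals.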

The test system of assay [3] is Mus musculus. Description: MAD: minimal dose able to induce a statistically significant increase of the pain threshold, done on mouse; sc. Type of assay: functional. The method, boiled down: (§2)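 Mouse hot plate test (52.5 ± 0.1 °C, 45 s cutoff) after sc dosing, in male Swiss-Webster mice. The value is the lowest dose giving a statistically significant rise in pain threshold. Dunnett's two-tailed test compared treated mice at maximum reaction time with pretest time, P < 0.05.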

Assay [4] is filed under the species Mus musculus. In words: Analgesic efficacy is expressed as percentage of that morphine, done on mouse. Type of assay: functional.
The test system of assay [5] is Mus musculus. In words: Licking latency was measured after 45 min treatment (at dose=25 mg/kg) by using mouse hot plate test. Type of assay: functional. The procedure, abridged:
(§3)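 Male Swiss-Webster mice (22-28 g), 23 ± 1 °C, 12-h light/dark cycle, food and water ad libitum. Hot plate at 52.5 ± 0.1 °C with licking latency as read-out and 45 s cutoff. Mice with pre-drug latency below 12 or over 18 s were rejected. Compounds given sc, 5-12 mice per test. Significance was assessed by Dunnett's two-tailed test, P < 0.05.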
Background: Thermal pain tests record how soon the animal reacts.

Assay [6] relates to Mus musculus. Description: Licking latency was measured after 45 min treatment (at dose=5 mg/kg) by using mouse hot plate test. Type of assay: functional. The method, boiled down:
as §3

In assay [7] the test system is Mus musculus. In words: Licking latency was measured after 15 min treatment (at dose=25 mg/kg) by using mouse hot plate test. It is filed as functional. The method, boiled down: as §3
Assay [8] has as its system Mus musculus. Description: Licking latency was measured after 30 min treatment (at dose=5 mg/kg) by using mouse hot plate test. Type of assay: functional. The method, boiled down: as §3
Assay [9] has as its system Mus musculus. Description: Licking latency was measured after 15 min treatment (at dose=5 mg/kg) by using mouse hot plate test. Type of assay: functional. The procedure, abridged:
as §3

Assay [10] concerns Mus musculus. Description: Licking latency was measured after 30 min treatment (at dose=25 mg/kg) by using mouse hot plate test. It is filed as functional. The procedure, abridged: as §3
In assay [11] the test system is Mus musculus. Description: Licking latency was measured before treatment (at dose=25 mg/kg) by using mouse hot plate test. It is filed as functional. The method, boiled down:
as §3

The species named for assay [12] is Mus musculus. In words: Analgesic efficacy is expressed as percentage of that epibatidine, done on mouse. Type of assay: functional.
Assay [13] concerns Mus musculus. In words: Licking latency was measured before treatment (at dose=10 mg/kg) by using mouse hot plate test. It is filed as functional. The procedure, abridged:
as §3

Assay [14] has as its system Mus musculus. In words: Licking latency was measured after 30 min treatment (at dose=10 mg/kg) by using mouse hot plate test. Type of assay: functional. The method, boiled down:
as §3

The subject of assay [15] is Mus musculus. Description: Licking latency was measured after 15 min treatment (at dose=10 mg/kg) by using mouse hot plate test. Type of assay: functional. The method, boiled down:
as §3

Assay [16] relates to Mus musculus. In words: Licking latency was measured after 45 min treatment (at dose=10 mg/kg) by using mouse hot plate test. Type of assay: functional. The method, boiled down:
as §3

Assay [17] deals with Mus musculus. In words: Licking latency was measured after 45 min treatment (at dose=50 mg/kg) by using mouse hot plate test. It is filed as functional. The method, boiled down:
as §3

Assay [18] has as its system Mus musculus. In words: Licking latency was measured after 30 min treatment (at dose=50 mg/kg) by using mouse hot plate test. Type of assay: functional. The method, boiled down: as §3
The subject of assay [19] is Mus musculus. Description: MAD: minimal dose able to induce a statistically significant increase of the pain threshold, done on mouse; sc; IA = inactive. Type of assay: functional, organism-based. The procedure, abridged:
as §2

For assay [20], the system named is Mus musculus. Description: Licking latency was measured after 15 min treatment (at dose=50 mg/kg) by using mouse hot plate test. It is filed as functional. The procedure, abridged: as §3
The test system of assay [21] is Mus musculus. Description: Licking latency was measured before treatment (at dose=50 mg/kg) by using mouse hot plate test. It is filed as functional. The method, boiled down: as §1
For assay [22], the system named is Mus musculus. Description: Licking latency was measured after 15 min treatment (at dose=15 mg/kg) by using mouse hot plate test (*P<0.01). It is filed as functional. The method, boiled down: as §3
Assay [23] deals with Mus musculus. In words: Licking latency was measured after 45 min treatment (at dose=15 mg/kg) by using mouse hot plate test (*P<0.01). Type of assay: functional. The method, boiled down: as §3
Assay [24] concerns Mus musculus. In words: Licking latency was measured before treatment (at dose=15 mg/kg) by using mouse hot plate test. Type of assay: functional. The method, boiled down: as §3
Assay [25] deals with Mus musculus. Description: Licking latency was measured after 30 min treatment (at dose=15 mg/kg) by using mouse hot plate test (*P<0.01). It is filed as functional. The method, boiled down: as §3
Assay [26] has as its system Mus musculus. In words: Licking latency was measured after 45 min treatment (at dose=25 mg/kg) by using mouse hot plate test (*P<0.01). It is filed as functional. The method, boiled down: as §3
In assay [27] the test system is Mus musculus. Description: Licking latency was measured after 15 min treatment (at dose=25 mg/kg) by using mouse hot plate test (*P<0.01). It is filed as functional. The procedure, abridged:
as §3

Assay [28] deals with Mus musculus. In words: Licking latency was measured after 30 min treatment (at dose=25 mg/kg) by using mouse hot plate test (*P<0.01). It is filed as functional. The procedure, abridged:
as §3

Calls of active or inactive are those of the source.

In the case of `CSc1nc(Cl)cc(N2CC3CCC(C2)N3)n1`, the Licking latency stood at 14.7 s in the assay on Mus musculus [1]; 36.5 s in the assay on Mus musculus [5]; 18.7 s in the assay on Mus musculus [6]; 40.8 s with Mus musculus [7]; 20.5 s in the assay on Mus musculus [8]; 20.3 s in the assay with Mus musculus [9]. The Licking latency in the assay with Mus musculus [10] worked out at 43.8 s; with Mus musculus [11], 15.1 s. The compound also had an MNTD in the assay with Mus musculus [2] of 30 mg/kg. In the assay on Mus musculus [3], this compound showed an MAD of 5 mg/kg. In the assay listed under Mus musculus [4], the “Analgesic efficacy compared to morphine” value stood at 149%. Further, the “Analgesic efficacy compared to epibatidine” value in the assay listed under Mus musculus [12] is recorded as 182%.

For `Clc1ccnc(N2CC3CCC(C2)N3)n1`, the Licking latency with Mus musculus [13] is 14.6 s; in the assay on Mus musculus [1], 15 s; in the assay on Mus musculus [14], 21.2 s; in the assay with Mus musculus [6], 15.6 s; in the assay with Mus musculus [8] it was 17.8 s; with Mus musculus [9], 20.5 s. Moreover, the Licking latency in the assay with Mus musculus [15] was determined as 26.3 s; in the assay with Mus musculus [16], 22.1 s. The same compound had an MNTD with Mus musculus [2] of 15 mg/kg. For the same compound, the MAD with Mus musculus [3] turned out to be 5 mg/kg. Besides, the “Analgesic efficacy compared to morphine” value in the assay filed under Mus musculus [4] is 60%. For the same compound, the “Analgesic efficacy compared to epibatidine” value in the assay filed under Mus musculus [12] came to 75%.

Consider `Clc1cccnc1N1CC2CCC(C1)N2`, for which the Licking latency in the assay with Mus musculus [1] worked out at 13.7 s; in the assay on Mus musculus [5], 27.5 s; with Mus musculus [6] it was 18.3 s; in the assay on Mus musculus [7], 39.2 s; in the assay with Mus musculus [8], 20.3 s; in the assay on Mus musculus [9], 21.3 s. In addition, the Licking latency stood at 29.7 s in the assay with Mus musculus [10] and 15.3 s in the assay with Mus musculus [11]. In the assay with Mus musculus [2], this compound gave an MNTD of 40 mg/kg. In the assay on Mus musculus [3], this compound displayed an MAD of 10 mg/kg. Further, the “Analgesic efficacy compared to morphine” value in the assay filed under Mus musculus [4] is 124%. Also, the “Analgesic efficacy compared to epibatidine” value in the assay listed under Mus musculus [12] was 151%.

As for `Clc1ccc(N2C3CCC2CN(Cc2ccccc2)C3)nn1`, the MNTD in the assay with Mus musculus [2] is more than 50 mg/kg. Further, the Licking latency is 17.6 s with Mus musculus [17], 15.3 s in the assay with Mus musculus [18], 17.2 s with Mus musculus [20] and 14.8 s in the assay with Mus musculus [21]. In the assay with Mus musculus [19], the MAD result is “inactive”.

As to `Clc1ccc(N2C3CCC2CNC3)nn1`, the Licking latency with Mus musculus [13] stood at 12.2 s; in the assay on Mus musculus [22] it was 23.2 s; in the assay on Mus musculus [23] it was 20.6 s; in the assay with Mus musculus [24] it was 15.3 s; in the assay with Mus musculus [25], 22.9 s; in the assay with Mus musculus [14], 15.4 s. In addition, the Licking latency with Mus musculus [26] stood at 26.4 s; with Mus musculus [27], 35.5 s; in the assay with Mus musculus [11], 15 s; in the assay with Mus musculus [15], 17 s; with Mus musculus [28], 34.8 s; in the assay with Mus musculus [16], 17.4 s. Also, the MNTD in the assay on Mus musculus [2] is 30 mg/kg. In addition, in the assay on Mus musculus [3], the MAD came to 15 mg/kg. In addition, the “Analgesic efficacy compared to morphine” value in the assay listed under Mus musculus [4] came to 107%. The “Analgesic efficacy compared to epibatidine” value in the assay listed under Mus musculus [12] turned out to be 130%.
